# Compound activity as filed in PubChem BioAssay.
# The list is not random: actives were taken first. Their share in the collection is about 1.5%.
# HNF4A DNA FP – change in binding of human HNF4 alpha to DNA. HNF4a-FITC DNA binding, fluorescence polarization, 1 h. 360,000 tested, 0.3% active. P41235. activity change, % at 10 µM; in the data active means activity change above about 30%, passing the limit was not always enough
# Rev-erbA mod – Rev-erb alpha (human) modulation; P20393; Rev-erbα–FITC-DNA binding, fluorescence polarization, 90 min; activity, % at 10 µM; 370,000 tested, 0.79% active; AID 1259318;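 active means activity above about 14%, limit read from the data; passing the limit was not always enough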;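 further: 0% = DMSO wells with 35 nM protein and 100% = DMSO wells with 750 nM protein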
# Target sequence (P20393 whole entry, looked up): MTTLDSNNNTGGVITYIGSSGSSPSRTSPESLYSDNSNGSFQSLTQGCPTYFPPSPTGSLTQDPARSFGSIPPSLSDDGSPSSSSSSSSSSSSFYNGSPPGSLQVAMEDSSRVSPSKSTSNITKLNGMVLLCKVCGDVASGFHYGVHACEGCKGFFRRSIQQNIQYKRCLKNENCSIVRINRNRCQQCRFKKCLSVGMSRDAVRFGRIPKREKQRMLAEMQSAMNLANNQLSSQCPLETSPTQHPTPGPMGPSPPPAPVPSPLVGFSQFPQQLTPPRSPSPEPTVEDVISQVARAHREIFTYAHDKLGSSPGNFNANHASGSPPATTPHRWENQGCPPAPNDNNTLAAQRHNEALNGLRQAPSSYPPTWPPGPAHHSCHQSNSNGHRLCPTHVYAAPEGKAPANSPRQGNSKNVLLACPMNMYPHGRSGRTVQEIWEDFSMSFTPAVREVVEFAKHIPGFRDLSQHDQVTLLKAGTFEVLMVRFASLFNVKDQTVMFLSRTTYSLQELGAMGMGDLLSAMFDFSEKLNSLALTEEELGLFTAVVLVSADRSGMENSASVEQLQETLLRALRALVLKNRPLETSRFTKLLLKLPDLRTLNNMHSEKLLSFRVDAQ
# aDG glyco up – increases alpha dystroglycan glycosylation | activation, % at 10 µM | 360,000 tested, 0.22% active | AID 624168 | Pro5-aDG cells, alpha-DG glycosylation AlphaScreen (IIH6); 0% Pro5, 100% B10-LARGE cell signal;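 active means activation of at least 8% versus controls, or a plate z-score of at least 8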;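 further: Pro5 are CHO cells carrying HIG-tagged alpha-DG that lacks glycosylation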
# CSN inh – CSN deneddylation inhibition. 360,000 tested, 0.38% active. AID 651999. Q92905. Purified CSN, SCF-Nedd8-OG deneddylation, fluorescence polarization. inhibition, % at 12.5 µM;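 active means pattern-corrected inhibition above about 35%, with an unprinted fluorescence ratio check between 0.5 and 1.5, limit read from the data, passing the limit was not always enough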;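 further: 0% = enzyme with substrate and 100% = substrate without enzyme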
#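 Material: human Csn5 produced in HEK293T cells; Input: enzyme 0.24 nM; Reagent: SCFSkp2-Nedd8OG substrate at 10 nM final; Dosing: 12.5 µM compound; Incubation: 90 min reaction at room temperature; Detection: fluorescence polarization of the substrate; Evaluation: % inhibition of substrate cleavage by Csn5; Control set: substrate-only high control, full reaction low control.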
# Rev-erbA confirm – Rev-erb alpha (human) modulation, hit confirmation | AID 1259319 | activation, % at 25 µM | 3,000 tested, 61% active | Rev-erb alpha FITC-DNA binding, fluorescence polarization, 90 min | shares compounds with Rev-erbA mod;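 active means activation at or above a set limit, or at least 3 SD above the negative control mean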;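 further: 0% = 35 nM protein with DMSO and 100% = 750 nM protein high control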
# RORg DNA counter – RORgamma DNA-binding activity, dose-response counter-screen; shares compounds with Rev-erbA mod; purified RORgamma protein-FITC-DNA binding, fluorescence polarization; IC50, µM; 910 tested, 8% active;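 active means Compounds whose fitted half-maximal concentration for disrupting protein-DNA binding is below 10 micromolar; the record names Rev-erb in its text, so the target is in doubt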
# Starred values were filed as active, the others as inactive; i = inactive; . = no result given.
SMILES,HNF4A DNA FP,Rev-erbA mod,aDG glyco up,CSN inh,Rev-erbA confirm,others
C[C@H](O)[C@@H]1CN2CCc3c([nH]c4cccc(-c5ccccc5)c34)[C@@H]2C[C@@H]1N(C)C(=O)Nc1ccccc1,.,9.8,.,.,.,
O=C(Cn1c(=O)c(=O)n(Cc2ccccc2)c2ccc(Cl)cc21)Nc1cccc(F)c1,2.7,44.0*,0.6,-10.5,24.1*,
O=C(CCc1ccccc1)N[C@H]1[C@H](OC(=O)c2cnccn2)CCC[C@]12C(=O)N(Cc1ccccc1)c1ccccc12,.,7.5,.,.,.,
CCOC(=O)CSc1nc2cc(OC)ccc2cc1C#N,1.4,29.5*,0.3,-2.2,30.5*,
C=NC(C(=O)N[C@H]1C(=O)N2C1SC(C)(C)C2C(=O)O)c1ccccc1 (stereo partly drawn),.,5.1,.,.,.,
COc1ccc2cc(C#N)c(SCC(=O)Nc3nonc3C)nc2c1,5.4,66.6*,-0.1,4.1,27.1*,
COC(=O)[C@]1(CNC(=O)C(C)(C)C)CC(=O)N(C)[C@@H]1c1ccccc1,.,-4.0,.,.,.,
COc1ccccc1-c1nnc(Nc2nc3c(OC)cccc3s2)o1,-5.0,47.0*,-0.5,0.9,78.0*,
COc1cc(/C=C2\SC(=S)N(CC(=O)O)C2=O)ccc1OC(=O)c1ccco1,28.4,14.7,-0.1,11.7,.,
Cc1ccccc1C(=O)N1CCC(Oc2cccnc2)CC1,.,2.2,.,.,.,
C/C(=C/c1oc2ccc(O)cc2c1[N+](=O)[O-])N(C)C,8.8,22.5*,-0.2,2.2,25.5*,
COc1cc(N=Nc2ccc(C)cc2S(N)(=O)=O)c(C)cc1N,3.2,24.8*,-0.3,-1.8,20.9*,
N#Cc1c(-c2ccccc2)cc(-c2ccccc2)nc1SCC(=O)NCC(=O)O,2.9,3.6,0.0,-0.3,.,
COc1ccccc1CN1CC(C(=O)NCc2nccn2C)CCC1=O (stereo not drawn),4.5,20.4*,0.1,-0.2,4.3,
COc1ccc(S(=O)(=O)N(C)C[C@H]2OCCCC[C@@H](C)Oc3ccc(NC(=O)CCC(F)(F)F)cc3C(=O)N([C@H](C)CO)C[C@@H]2C)cc1,4.7,0.7,0.0,5.6,.,
O=C(CSc1ncccc1-c1nc2ccccc2[nH]1)N1CCc2ccccc21,1.6,28.5*,0.2,-0.9,25.1*,
CCC(=O)N1CCc2cc(Br)c(S(=O)(=O)NCc3ccccc3OC)cc21,.,0.1,.,.,.,
Cn1nccc1C(=O)Nc1ccc(Cl)cc1,-3.0,-1.7,-0.1,1.2,.,
COC(=O)[C@]12C[C@H](CC(=O)N3CCC(c4ccccc4)CC3)C(=O)N(Cc3cccc4ccccc34)C1=C[C@H](COCc1ccccc1)O[C@@H]2C,.,2.0,.,.,.,
Cc1onc(-c2ccc(Cl)cc2)c1-c1ccn(S(=O)(=O)c2ccccc2Cl)n1,.,6.2,.,.,.,
CC(=O)Nc1ccc(N2C(=O)c3cccc4c(O)ccc(c34)C2=O)cc1,-97.2,28.6*,0.2,-73.2,39.6*,RORg DNA counter=1.25*
Cc1ccc2cc(/C=C(\C#N)C(N)=O)c(N3CCCCC3)nc2c1,5.3,4.1,0.2,5.0,.,
CCN(CC(=O)NCc1ccc(Cl)cc1)C(=O)c1ccc2cc(OC)ccc2c1,-0.7,105.4*,1.2,-1.2,102.3*,RORg DNA counter=>40
COc1cccc(/C=C2\CC3(OC(=O)c4cccc(F)c4)CCCN2C3)c1 (stereo not drawn),.,3.6,.,.,.,
Cn1nc(-c2ccccc2)cc1NC(=O)c1ccccc1,-1.0,41.2*,-0.1,-1.1,2.2,
O=C(O)CN(CCN(CC(=O)O)CC(=O)O)CC(=O)O,.,49.7*,.,.,2.9,
COc1ccc(Cc2c(-c3ccccc3)nc3c4ccccc4ccn23)c(C)c1,10.2,0.8,0.0,4.0,.,
C=CCc1ccc(OCC(O)CN2CCN(c3ccccc3)CC2)c(OC)c1 (stereo not drawn),-0.3,0.4,0.0,-3.3,.,
CCC(=O)N(C1=C(NC)C(=O)c2ccccc2C1=O)C(C)C,-3.2,10.0,1.1,1.3,.,
COc1ccccc1C(=O)Nc1nc2ccccc2s1,1.7,33.5*,-0.1,2.5,40.5*,RORg DNA counter=>40
